This assay has as its target T1, Peroxisome proliferator-activated receptor alpha (Homo sapiens) (UniProt Q07869).
T1 sequence (whole entry): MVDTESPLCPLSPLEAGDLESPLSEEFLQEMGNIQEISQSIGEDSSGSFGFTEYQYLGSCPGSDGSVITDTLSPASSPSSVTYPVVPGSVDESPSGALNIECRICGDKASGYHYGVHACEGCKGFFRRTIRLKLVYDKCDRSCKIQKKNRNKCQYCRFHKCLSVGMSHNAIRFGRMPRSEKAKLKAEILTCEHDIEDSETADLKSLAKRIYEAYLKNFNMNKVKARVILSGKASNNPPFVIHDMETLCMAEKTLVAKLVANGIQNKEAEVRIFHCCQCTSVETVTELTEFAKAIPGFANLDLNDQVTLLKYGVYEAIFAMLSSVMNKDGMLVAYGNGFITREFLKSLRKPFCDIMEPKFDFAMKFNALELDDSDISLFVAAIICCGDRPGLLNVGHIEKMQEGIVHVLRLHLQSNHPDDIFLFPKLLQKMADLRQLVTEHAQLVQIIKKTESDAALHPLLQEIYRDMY
Briefly: Agonist activity at human PPARalpha in 8 day differentiated human SGBS cells assessed as increase in ANGPTL4 gene expression at 25 uM incubated for 24 hrs by SYBR-green based qPCR analysis. Particulars: filed as agonist. It is filed as cell-based. The procedure, abridged:
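SGBS preadipocytes were seeded at passage P6-P8 and grown to confluence. They were differentiated for 4 days in Quickdiff (3FC plus dexamethasone, IBMX and rosiglitazone), then kept in 3FC with medium renewed every fourth day. On day 8, cells were stimulated for 24 h in 3FC with compound:BSA or rosiglitazone. SYBR-green qPCR used gene-specific primers. Data are mean ± SEM of three biological replicates in duplicate.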
Background: Quantitative PCR measures a nucleic acid by following its amplification.

Calls of active or inactive are those of the source. The calls are words filed in the database; no cut-off is given here.

As to `CCCCC/C=C/C(=O)CCCCCCCC(=O)O`, the outcome was Active.

(Values after ChEMBL document CHEMBL4715825, “Synthesis and biological evaluations of marine oxohexadecenoic acids: PPARα/γ dual agonism and anti-diabetic target gene effects” (Eur J Med Chem, 2018).)
